Our source for the Ki, Concentration and IC50 values is ChEMBL document CHEMBL1137151, “Novel factor Xa inhibitors based on a 2-carboxyindole scaffold: SAR of P4 substituents in combination with a neutral P1 ligand” (Bioorg Med Chem Lett, 2004).

For experiment [1], the target named is Coagulation factor X (Homo sapiens, UniProt P00742). In words: Inhibitory activity against serine protease factor Xa.
Experiment [2] concerns the target T1, Prothrombin (Homo sapiens, UniProt P00734). The experiment in a line: Concentration required to double plasma clotting prothrombin time. It is filed as functional, cell-free. In outline:
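Standard plasma coagulation assays, APTT and PT respectively. The value is the inhibitor concentration that doubles plasma clotting time.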

The target in experiment [3] is T1, Prothrombin. The experiment in a line: Inhibitory activity against coagulation factor II (thrombin).
Experiment [4] concerns the target T1, Prothrombin. The experiment in a line: Inhibitory concentration in dilute prothrombin time assay. It counts as functional. The essentials:
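Dilute prothrombin time assay, run as PT with diluted thromboplastin reagent. The value is the inhibitor concentration giving 50% inhibition of dPT.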

Experiment [5] concerns the target Trypsin (Homo sapiens, UniProt P07477+P07478+P35030). The experiment in a line: Inhibitory activity against coagulation factor trypsin. It is filed as protein assay.
Experiment [6] concerns the target Tissue-type plasminogen activator (Homo sapiens, UniProt P00750). In words: Inhibitory activity against human tissue plasminogen activator.

Bounds are passed on as bounds.

A word on the Ki: it is a dissociation constant, usually derived from enzyme kinetics or from competition with a known ligand. Broadly, the IC50 is the concentration that gives 50% inhibition.

Coagulation factor X, sequence (P00742 41-179 limits assumed): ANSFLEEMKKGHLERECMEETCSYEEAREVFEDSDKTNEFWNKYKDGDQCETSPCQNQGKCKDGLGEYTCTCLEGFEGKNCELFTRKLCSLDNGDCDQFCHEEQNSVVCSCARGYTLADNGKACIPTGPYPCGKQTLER
Coagulation factor X, sequence (P00742 235-488 limits assumed): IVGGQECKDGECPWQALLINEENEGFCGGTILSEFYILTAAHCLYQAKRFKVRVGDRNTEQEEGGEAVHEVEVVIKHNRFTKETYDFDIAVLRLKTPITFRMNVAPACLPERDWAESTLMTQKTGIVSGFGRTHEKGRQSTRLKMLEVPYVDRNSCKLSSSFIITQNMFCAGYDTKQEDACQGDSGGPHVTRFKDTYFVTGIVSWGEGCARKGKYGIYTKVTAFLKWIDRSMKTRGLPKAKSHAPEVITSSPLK
Tissue-type plasminogen activator, sequence (P00750 whole entry): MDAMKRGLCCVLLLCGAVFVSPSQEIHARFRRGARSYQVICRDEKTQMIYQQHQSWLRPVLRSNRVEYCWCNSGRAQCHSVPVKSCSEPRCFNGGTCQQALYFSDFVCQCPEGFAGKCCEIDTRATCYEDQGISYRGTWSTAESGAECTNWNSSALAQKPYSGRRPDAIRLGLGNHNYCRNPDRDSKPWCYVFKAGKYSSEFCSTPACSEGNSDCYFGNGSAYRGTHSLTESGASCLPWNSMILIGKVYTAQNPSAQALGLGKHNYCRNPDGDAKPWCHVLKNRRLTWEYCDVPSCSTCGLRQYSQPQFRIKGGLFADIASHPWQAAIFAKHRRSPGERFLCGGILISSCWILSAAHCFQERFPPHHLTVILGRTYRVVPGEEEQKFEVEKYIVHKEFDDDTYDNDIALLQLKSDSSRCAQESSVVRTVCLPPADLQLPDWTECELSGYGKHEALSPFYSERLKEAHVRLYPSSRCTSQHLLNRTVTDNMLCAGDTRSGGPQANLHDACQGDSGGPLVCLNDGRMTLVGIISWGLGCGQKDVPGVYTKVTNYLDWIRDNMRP

Compound `O=C(NC1CCN(C2CCCCC2)CC1)c1cc2ccccc2n1Cc1cc(-c2ccc(Cl)s2)on1` came in with a Ki in experiment [1] of 106 nM.

As to `O=C(NC1CCN(C2CC2)CC1)c1cc2ccccc2n1Cc1cc(-c2ccc(Cl)s2)on1`, the Concentration in experiment [2] was 19.6 µM. The Ki was 8220 nM in experiment [3], more than 100000 nM in experiment [5] and more than 100000 nM in experiment [6]. Besides, the IC50 in experiment [4] turned out to be 1790 nM.

In turn, `O=C(NC1CCN(c2ccncc2)CC1)c1cc2ccccc2n1Cc1cc(-c2ccc(Cl)s2)on1` displayed a Concentration in experiment [2] of 6.04 µM. For the same compound, the Ki is more than 10000 nM in experiment [3], more than 100000 nM in experiment [5] and more than 100000 nM in experiment [6]. For the same compound, the IC50 in experiment [4] was 230 nM.

In turn, `CC(C)N1CC[C@@H](NC(=O)c2cc3ccccc3n2Cc2cc(-c3ccc(Cl)s3)on2)C1` displayed a Concentration in experiment [2] of 13.7 µM. The values for the Ki in experiment [3], in experiment [5] and in experiment [6] were more than 10000 nM, more than 100000 nM and more than 100000 nM, respectively. In experiment [4], the IC50 came out at 620 nM.

Turning to `CC(C)N1CC(NC(=O)c2cc3ccccc3n2Cc2cc(-c3ccc(Cl)s3)on2)C1`, in experiment [1], affinity was put at a Ki of 225 nM.

In experiment [1], `CC(C)N1CCC(CNC(=O)c2cc3ccccc3n2Cc2cc(-c3ccc(Cl)s3)on2)CC1` came in with a Ki of 161 nM.

In the case of `CC(C)N1CC(CNC(=O)c2cc3ccccc3n2Cc2cc(-c3ccc(Cl)s3)on2)C1`, in experiment [1], the Ki was determined as 839 nM.

In turn, `O=C(c1cc2ccccc2n1Cc1cc(-c2ccc(Cl)s2)on1)N1CCC(Oc2ccncc2)CC1` gave a Ki in experiment [1] of 2900 nM.

With `CC(C)N1CCC(NC(=O)c2cc3ccccc3n2Cc2cc(-c3ccc(Cl)s3)on2)CC1`, the Concentration in experiment [2] was found to be 5.41 µM. The Ki in experiment [3] is 2760 nM; in experiment [5] it was more than 100000 nM; in experiment [6] it was more than 100000 nM. The compound also came in with an IC50 in experiment [4] of 420 nM.

In the case of `CCN1CCC(NC(=O)c2cc3ccccc3n2Cc2cc(-c3ccc(Cl)s3)on2)CC1`, in experiment [2], the Concentration is 9.02 µM. Moreover, the Ki in experiment [3] was more than 10000 nM; in experiment [5], more than 100000 nM; in experiment [6], more than 100000 nM. Further, the IC50 in experiment [4] worked out at 370 nM.

Compound `CCCN1CCC(NC(=O)c2cc3ccccc3n2Cc2cc(-c3ccc(Cl)s3)on2)CC1` returned a Concentration in experiment [2] of 15.6 µM. Also, the IC50 in experiment [4] came to 1560 nM.

Compound `O=C(c1cc2ccccc2n1Cc1cc(-c2ccc(Cl)s2)on1)N1CCC(Nc2ccncc2)CC1` registered a Concentration in experiment [2] of 5.78 µM. For the same compound, the Ki in experiment [3] is 3160 nM; in experiment [5], more than 100000 nM; in experiment [6] it was 64000 nM. This compound yielded an IC50 in experiment [4] of 190 nM.

In experiment [2], `CN1CCC(NC(=O)c2cc3ccccc3n2Cc2cc(-c3ccc(Cl)s3)on2)CC1` came in with a Concentration of 30.7 µM. The Ki in experiment [3] is more than 10000 nM; in experiment [5], more than 100000 nM; in experiment [6] it was more than 100000 nM. The compound also gave an IC50 in experiment [4] of 1550 nM.

Regarding `CS(=O)(=O)N1CCC(NC(=O)c2cc3ccccc3n2Cc2cc(-c3ccc(Cl)s3)on2)CC1`, the Ki in experiment [1] was determined as 125 nM. In other words, the sub-micromolar range.

As for `CC(C)CN1CC(NC(=O)c2cc3ccccc3n2Cc2cc(-c3ccc(Cl)s3)on2)C1`, the Ki in experiment [1] is 345 nM.

In experiment [1], `O=C(NC1CCN(C2CCCC2)CC1)c1cc2ccccc2n1Cc1cc(-c2ccc(Cl)s2)on1` returned a Ki of 71 nM. This Ki is about 4.9-fold lower than that of the compound before.

In the case of `O=C(NC1CCN(C2CCOCC2)CC1)c1cc2ccccc2n1Cc1cc(-c2ccc(Cl)s2)on1`, the Ki in experiment [1] came out at 95 nM.

For `O=C(NC1CN(c2ccncc2)C1)c1cc2ccccc2n1Cc1cc(-c2ccc(Cl)s2)on1`, in experiment [2], the Concentration is 6.2 µM. For the same compound, the Ki in experiment [3] was more than 10000 nM; in experiment [1] it was 12 nM; in experiment [5], more than 100000 nM; in experiment [6] it was more than 100000 nM. This compound also had an IC50 in experiment [4] of 370 nM.
